Experimental findings from ChEMBL document CHEMBL1154727, “Cytotoxic activity of 3-(5-phenyl-3H-[1,2,4]dithiazol-3-yl)chromen-4-ones and 4-oxo-4H-chromene-3-carbothioic acid N-phenylamides” (Eur J Med Chem, 2010) are described below.

The test system of experiment [1] is A549. In words: Growth inhibition of human A549 cells at 1 uM after 48 hrs by sulforhodamine B assay. It counts as functional. The conditions noted are these: A549, 48 h, read-out: GI. Put shortly:
(§1)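 Cells grown in RPMI-1640 with 10% FBS and antibiotics, plated at 1 × 10^4 cells/well for 24 h at 37 °C, 5% CO2. Agents diluted in gentamycin-containing medium, then added in quadruplicate for 48 h. Cells fixed with cold TCA at 4 °C for 1 h, stained with 0.4% SRB, and dye dissolved in 10 mM Tris pH 10.5; absorbance read at 540 nm.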
In general terms: In SRB staining, fixed cells bind dye roughly in proportion to their protein.

Experiment [2] has as its system HEp-2. Briefly: Growth inhibition of human Hep2 cells at 1 uM after 48 hrs by sulforhodamine B assay. It counts as functional. The conditions noted are these: HEp-2, 48 h, read-out: GI. Put shortly:
as §1

Experiment [3] deals with IMR-32. In words: Growth inhibition of human IMR32 cells at 1 uM after 48 hrs by sulforhodamine B assay. The conditions noted are these: IMR-32, 48 h, read-out: GI. Type of experiment: functional. Put shortly:
as §1

The subject of experiment [4] is IMR-32. Briefly: Growth inhibition of human IMR32 cells after 48 hrs by sulforhodamine B assay. Type of experiment: functional, cell-based. The settings on record: IMR-32, 48 h. An outline of the steps:
(§2)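 Cells kept in RPMI-1640 with 10% FBS, penicillin and streptomycin; trypan blue viability check beforehand. Seeded at 1 × 10^4 cells/well, 24 h at 37 °C, 5% CO2, then treated in quadruplicate for 48 h. Compounds diluted in medium with 50 µg/ml gentamycin; single test level 100 µM. TCA fixation at 4 °C for 1 h, SRB stain, Tris pH 10.5 solubilization, OD 540 nm. IC50 taken as the mean from dose-response curves.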

Experiment [5] relates to A549. In words: Growth inhibition of human A549 cells at 10 uM after 48 hrs by sulforhodamine B assay. The conditions noted are these: A549, 48 h, read-out: GI. It counts as functional. Put shortly: as §1
The subject of experiment [6] is HEp-2. Briefly: Growth inhibition of human Hep2 cells at 10 uM after 48 hrs by sulforhodamine B assay. It counts as functional. The settings on record: HEp-2, 48 h, read-out: GI. Put shortly: as §1
Experiment [7] has as its system IMR-32. In words: Growth inhibition of human IMR32 cells at 10 uM after 48 hrs by sulforhodamine B assay. Type of experiment: functional. The conditions noted are these: IMR-32, 48 h, read-out: GI. An outline of the steps:
as §1

In experiment [8] the test system is A549. In words: Growth inhibition of human A549 cells after 48 hrs by sulforhodamine B assay. It counts as functional, cell-based. The settings on record: A549, 48 h. An outline of the steps:
as §2

Experiment [9] deals with OVCAR-5 (human). In words: Growth inhibition of human OVCAR-5 cells after 48 hrs by sulforhodamine B assay. The conditions noted are these: OVCAR-5, 48 h.
A further experiment concerns COLO 205. In words: Growth inhibition of human COLO205 cells at 10 uM after 48 hrs by sulforhodamine B assay. The conditions noted are these: COLO 205, 48 h, read-out: GI. It counts as functional. An outline of the steps:
as §1

For experiment [10], the system named is PC-3. Briefly: Growth inhibition of human PC3 cells at 10 uM after 48 hrs by sulforhodamine B assay. The settings on record: PC-3, 48 h, read-out: GI. It counts as functional. Put shortly: as §1
For experiment [11], the system named is PC-3. In words: Growth inhibition of human PC3 cells after 48 hrs by sulforhodamine B assay. It counts as functional, cell-based. The settings on record: PC-3, 48 h. An outline of the steps: as §2
For experiment [12], the system named is HEp-2. In words: Growth inhibition of human Hep2 cells after 48 hrs by sulforhodamine B assay. It counts as functional, cell-based. The conditions noted are these: HEp-2, 48 h. An outline of the steps: as §2
The test system of experiment [13] is OVCAR-5 (human). In words: Growth inhibition of human OVCAR-5 cells at 10 uM after 48 hrs by sulforhodamine B assay. The conditions noted are these: OVCAR-5, 48 h, read-out: GI.

Each structure is given as a SMILES string.

As to `COc1cccc2c1C(=O)c1c(O)c3c(c(O)c1C2=O)C[C@@](O)(C(=O)CO)C[C@@H]3O[C@H]1C[C@H](N)[C@H](O)[C@H](C)O1` [DOXORUBICIN], the inhibition of growth at 1 µM in the experiment on A549 [1] stood at 93%; in the experiment on HEp-2 [2], 57%; with IMR-32 [3], 55%. Half-maximal inhibition in the experiment on IMR-32 [4] (IC50) required 1700 nM.
As for `CC(=O)O[C@H]1C(=O)[C@@]2(C)[C@H]([C@H](OC(=O)c3ccccc3)[C@]3(O)C[C@H](OC(=O)[C@H](O)[C@@H](NC(=O)c4ccccc4)c4ccccc4)C(C)=C1C3(C)C)[C@]1(OC(C)=O)CO[C@@H]1C[C@@H]2O` [PACLITAXEL], the inhibition of growth at 10 µM with A549 [5] is 67%; in the experiment on HEp-2 [6], 55%; with IMR-32 [7] it was 45%. The IC50 in the experiment on A549 [8] and in the experiment on OVCAR-5 (human) [9] was 2700 nM each time.
Take `CO[C@@]12[C@H](COC(N)=O)C3=C(C(=O)C(C)=C(N)C3=O)N1C[C@@H]1N[C@@H]12` [MITOMYCIN]: the inhibition of growth at 10 µM is 44% in the experiment with COLO 205, 41% with PC-3 [10] and 65% in the experiment on OVCAR-5 (human) [13]. In addition, the IC50 in the experiment on PC-3 [11] and in the experiment with HEp-2 [12] was 1500 nM in each case.

For orientation: IC50 means the midpoint of a concentration-inhibition curve. Lower therefore signals higher potency.
